Screening data deposited in PubChem by several laboratories.
Most compounds without a hit are left out; they make up all but 2.2% or so of the library.
Jurkat NFkB inh – lowers PMA/ionomycin-induced NF-kB signal in Jurkat cells. PMA/ionomycin-induced NF-kB luciferase reporter, luminescence. inhibition, % at 4 µM. hit rate 0.53% among 330,000. AID 435003; in the data active = inhibition above about 50%
miR122 inh – inhibitors of miR-122 in Huh7 cells. Huh7 miR-122 Renilla luciferase sensor, 48 h; neutral wells = 0, positive control = 100. activation (reporter increase), % at 12.5 µM. hit rate 0.3% among 340,000. AID 602342;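 active = mean replicate activation score at least 90 and every replicate individually at or above 90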;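 note: higher luciferase means less miR-122 activity so hits act as miR-122 inhibitors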
FGF22 binding – shifts melting point of recombinant human FGF22 | Q9HCT0 | recombinant FGF22 thermal shift, SYPRO orange fluorescence; percent of sucrose octasulfate shift, DMSO zero | activity (Tm shift, normalised), % at 9.99 µM | hit rate 1.5% among 340,000;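 active = mean Tm shift, scaled 0 neutral to 100 positive control, at about 1.3% or above, every replicate too, limit read from the data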
Target sequence (Q9HCT0 whole entry, looked up): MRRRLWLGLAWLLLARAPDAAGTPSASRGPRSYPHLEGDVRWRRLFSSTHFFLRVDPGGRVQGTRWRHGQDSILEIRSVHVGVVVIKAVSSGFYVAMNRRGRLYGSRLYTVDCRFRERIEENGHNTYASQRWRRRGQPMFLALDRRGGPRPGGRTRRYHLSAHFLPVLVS
697 NFkB inh – lowers PMA/ionomycin-induced NF-kB signal in 697 B cells. 697 B-cell NF-kB luciferase reporter, 16 h. inhibition, % at 4 µM. hit rate 0.33% among 330,000. AID 435022; in the data active = inhibition above about 35%
NR2E3 ag-1 – NR2E3 (human) agonism. Q9Y5X4. GST-NR2E3/biotin-RetCOR TR-FRET, 1536-well. inhibition of corepressor binding, % at 4.78 µM. hit rate 0.12% among 320,000. AID 2300;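 active = percent inhibition above the cutoff of mean plus 3 SD of all tested compounds, set per screening campaign, cut at about 20% in these data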;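 note: 0% = DMSO wells and 100% = biotin wells as full block of FRET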
Target sequence (Q9Y5X4 whole entry, looked up): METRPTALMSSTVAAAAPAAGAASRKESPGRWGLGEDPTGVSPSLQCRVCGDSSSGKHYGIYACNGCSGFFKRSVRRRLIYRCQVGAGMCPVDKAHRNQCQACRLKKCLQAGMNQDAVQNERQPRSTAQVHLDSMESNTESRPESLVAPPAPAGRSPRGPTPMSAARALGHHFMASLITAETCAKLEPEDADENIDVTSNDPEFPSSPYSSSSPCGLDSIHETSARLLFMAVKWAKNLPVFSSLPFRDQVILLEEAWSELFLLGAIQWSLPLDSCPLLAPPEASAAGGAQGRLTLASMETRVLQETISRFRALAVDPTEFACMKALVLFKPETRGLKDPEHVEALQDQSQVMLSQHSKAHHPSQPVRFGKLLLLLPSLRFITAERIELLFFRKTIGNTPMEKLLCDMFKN
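Test system – NR2E3–RetCOR corepressor complex · Quantity – NR2E3 fusion 1.35 nM · Buffer or medium – Tris pH 7.5 · Incubation – Compound–protein incubation for 5 h at 4 °C · Technique – TR-FRET, Eu(K)-anti-GST donor, streptavidin-D2 acceptor, ex 340, em 617/671 nm · Evaluation – percent inhibition of 671/617 nm emission ratio versus biotin and DMSO controls · Plate – 1536-well format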
NR2E3 ag-2 – human photoreceptor-specific nuclear receptor agonism | hit rate 0.35% among 360,000 | inhibition of corepressor binding, % at 3.98 µM | Q9Y5X4 | AID 602229 | CHO-S Gal4-NCOR/VP16-NR2E3 two-hybrid, luciferase;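 active = inhibition above the mean of all tested compounds plus 3 SD, cut at about 70% in these data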;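 note: 0% = DMSO with NR2E3 transfected cells and 100% = cells lacking NR2E3 construct; higher means lower luciferase signal from less NR2E3 corepressor binding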
NR2E3 ag conf – confirmation of human NR2E3 agonists | shares compounds with NR2E3 ag-2 | CHO-S mammalian two-hybrid NR2E3-NCOR, luciferase luminescence | inhibition, % at 3.98 µM | hit rate 51% among 2,300;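 active = average inhibition above a cutoff equal to the mean inhibition of all tested compounds plus one SD, cut at about 70% in these data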;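 note: 0% = DMSO in NR2E3 cells and 100% = DMSO in cells lacking NR2E3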
GAL4-VP16 luc – GAL4-VP16 reporter inhibition in NR2E3 agonist counterscreen. shares compounds with NR2E3 ag-2. hit rate 29% among 2,300. CHO-S GAL4-VP16 luciferase reporter, luminescence. AID 624379. inhibition, % at 3.98 µM;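 active = mean inhibition above a cutoff equal to the average over all tested compounds plus one standard deviation, cut at about 70% in these data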;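 note: luciferase from a UAS reporter driven by GAL4-VP16 transactivation; 0% = DMSO with VP16-transfected cells and 100% = DMSO with cells lacking VP16; higher means less reporter light so more repression of VP16 activity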
An asterisk follows results filed as active; nt = no result given; [ ] = dose if it differs, or a comment.

SMILES	Jurkat NFkB inh	miR122 inh	FGF22 binding	697 NFkB inh	NR2E3 ag-1	NR2E3 ag-2	NR2E3 ag conf	GAL4-VP16 luc
COc1ccccc1CNC(=O)C1(C)Oc2cccnc2NC1=O (centres undefined)	3.8	nt	0.1	25.7	2.8	3.7	nt	nt
CNc1snc(C)c1C(=O)OCC(=O)c1ccc(OC)c(F)c1	8.8	nt	-0.2	-7.9	2.9	53.0	56.7	49.8
CCN(CC)c1ccc(Nc2nc(N3CCOCC3)c3ccccc3n2)cc1	33.9	-0.9	nt	-47.0	1.5	72.5*	74.5*	69.0
COCCCNC(=S)N/N=C/c1ccccc1O	-3.9	2.3	-0.2	-51.2	3.0	73.8*	-37.1	-11.4
COc1ccc2c(c1)C(C)=CC(C)(C)N2S(=O)(=O)c1ccc(NC(C)=O)cc1	44.8	65.9	0.0	-53.6	-0.2	-7.2	nt	nt
O=c1[nH]nnc2c1ncn2C1OC(CO)C(O)C1O (centres undefined)	nt	2.5	0.3	nt	nt	68.0	59.4	50.3
COc1ccc(Cc2nc3ccc(C(=O)N4C[C@@H](C)O[C@@H](C)C4)cc3o2)cc1OC	-26.8	-6.5	0.6	-102.5	2.4	-81.8	nt	nt
C[C@H]1CN([C@@H](C)CO)C(=O)c2c(c3ccccc3n2C)-c2ccccc2CO[C@@H]1CN(C)C(=O)Nc1ccc2c(c1)OCO2	nt	nt	-0.1	nt	nt	nt	nt	nt
CCN(CC(=O)NCc1ccc(Cl)cc1)C(=O)c1cnc(Cl)c(Cl)c1	3.0	-8.4	0.2	-13.1	2.7	0.1	nt	nt
O=C(OC(c1ccccc1)c1nccc2ccccc12)c1ccccc1 (centres undefined)	nt	3.5	-0.2	nt	nt	75.4*	71.1*	30.8
Cc1cccc(-n2ncc3c2CCCC3NC(=O)C2(C(N)=O)CC2)c1C (centres undefined)	34.8	nt	-0.2	19.2	-0.5	77.7*	77.5*	66.9
Cc1cc(Br)ccc1NC(=O)CN(C)C(=O)C1CCN(c2ncnc3sc(C)c(C)c23)CC1	nt	-17.5	-0.4	nt	nt	62.3	26.0	41.3
Cc1ccccc1S(=O)(=O)N1[C@@H](c2ccc(Cl)cc2)C(C(=O)O)=CC[C@H]1c1ccc(Cl)cc1	14.6	0.0	0.2	7.1	nt	64.9	26.8	18.8
S=C(NCc1ccccc1)Nc1cccc2cnccc12	18.5	4.9	-0.1	-14.7	-1.4	66.0	78.0*	59.8
CCCCOc1ccc(S(=O)(=O)Nc2ccc(NC(C)=O)cc2)cc1	17.1	204.7*	nt	-4.9	-1.0	70.2*	27.2	46.8
COc1ccc(NC(C)=O)cc1S(=O)(=O)Nc1ccc(OCc2ccccc2)cc1	13.5	14.6	-0.1	-10.9	0.3	72.6*	77.5*	57.5
COc1ccc(CN(C)C[C@@H]2Oc3ccc(NC(=O)CCN4CCOCC4)cc3C(=O)N([C@@H](C)CO)C[C@H]2C)cc1	nt	-6.7[16.7 µM]	-0.6	nt	nt	nt	nt	nt
C[C@H]1CN([C@@H](C)CO)C(=O)c2cccc(N(C)C)c2O[C@H]1CN(C)Cc1ccc(C(=O)O)cc1	nt	2.7[16.7 µM]	0.2	nt	nt	nt	nt	nt
CCCNC(=O)N1[C@H](C#N)[C@H](c2ccc(C#Cc3cccc(F)c3)cc2)[C@H]1CO	nt	nt	0.4	nt	nt	nt	nt	nt
Cc1cc(C)nc(NC(=O)c2ccc(Cl)cc2Cl)n1	6.5	-2.5	0.0	4.7	0.5	7.8	nt	nt
CCCC1=Nc2cc(C(=O)NCCCOC(C)C)ccc2Sc2ccccc21	45.8	12.1	nt	-89.8	6.5	-41.4	nt	nt
COc1cc(C2c3[nH]c4ccccc4c3CCN2Cc2cn(C)nc2C)ccc1F (centres undefined)	1.9	nt	0.1	-2.2	-0.9	2.4	nt	nt
COc1ccc(S(=O)(=O)N(C)C[C@H]2Oc3ccc(NS(=O)(=O)c4ccc(F)cc4)cc3CC(=O)N([C@H](C)CO)C[C@@H]2C)cc1	nt	1.4[16.7 µM]	0.0	nt	nt	nt	nt	nt
OCCC1CN(Cc2cccn2-c2cccnc2)CCN1Cc1ccc(F)cc1 (centres undefined)	0.1	0.1	0.1	9.0	2.3	12.6	nt	nt
O=C(Cc1ccccc1)NC1CCN(Cc2ccccc2)CC1	-7.8	nt	0.1	1.9	-0.3	12.9	nt	nt
SMILES	Jurkat NFkB inh	miR122 inh	FGF22 binding	697 NFkB inh	NR2E3 ag-1	NR2E3 ag-2	NR2E3 ag conf	GAL4-VP16 luc
CCOC(=O)c1cnc(-n2nc(C)cc2C)nc1NC1CCCC1	7.9	-4.3	0.1	-45.6	2.4	94.0*	29.8	-0.2
S=C(Nc1ccc(Br)cc1)Nc1ccc2c(c1)OCCO2	-61.4	nt	0.1	-63.5	1.9	50.0	-85.2	-78.8
CCOc1ccccc1-n1c(SCC(=O)N2CCCc3ccccc32)nnc1-c1cccnc1	-4.5	nt	nt	1.0	1.6	-25.7	nt	nt
CC1CCN(S(=O)(=O)c2ccc(Oc3ccc([N+](=O)[O-])cc3)cc2)CC1	24.8	1.6	nt	-4.4	3.0	88.1*	91.1*	75.6*
O=[N+]([O-])c1ccc2c(c1)ncn2CCc1ccccc1	-7.8	-1.0	0.1	11.9	nt	76.1*	-7.5	-11.0
Cc1sc2ncnc(NCC3COc4ccccc4O3)c2c1C (centres undefined)	nt	nt	nt	nt	-1.0	92.2*	97.2*	89.1*
COCC#Cc1ccc2c(c1)O[C@H](CN(C)S(=O)(=O)c1ccc(F)cc1)[C@@H](C)CN([C@@H](C)CO)S2(=O)=O	nt	2.0[16.7 µM]	-0.5	nt	nt	nt	nt	nt
COC(=O)N(C)C[C@H]1OCc2ccccc2-c2c(n(C)c3ccccc23)C(=O)N([C@H](C)CO)C[C@@H]1C	nt	nt	0.0	nt	nt	nt	nt	nt
COc1cccc(-c2cnc3c(c2)C(=O)N([C@@H](C)CO)C[C@@H](C)[C@@H](CN(C)Cc2ccncc2)O3)c1	nt	1.3[16.7 µM]	0.1	nt	nt	nt	nt	nt
Cc1ccc(C)c(NC(=S)c2ccccn2)c1	-41.3	23.8	nt	-28.4	0.9	54.1	-20.1	-75.2
CC(C)n1c(-c2ccc(C(C)(C)C)cc2)n[nH]c1=S	2.1	-3.1	nt	-26.6	2.3	79.4*	83.7*	69.5
CN1C(=O)c2cc(NC(=O)C3CCC3)ccc2OC[C@@H]2O[C@H](CC(=O)NCc3ccccc3F)CC[C@@H]21	nt	nt	-0.2	nt	nt	nt	nt	nt
C=C(C)c1cccc(C(C)(C)NC(=O)Nc2ccc(C(C)=O)cc2)c1	17.8	2.8	nt	-4.5	1.4	-17.2	nt	nt
Cc1ccc(-c2cnc3c(c2)C(=O)N([C@H](C)CO)C[C@H](C)[C@H](CN(C)C(=O)c2ccncc2)O3)cc1	nt	6.2[16.7 µM]	0.0	nt	nt	nt	nt	nt
CC(C)NC(=O)Nc1ccc2c(c1)C(=O)N(C)[C@@H]1CC[C@@H](CC(=O)NC3CCCCC3)O[C@@H]1CO2	nt	-12.5[16.7 µM]	0.2	nt	nt	nt	nt	nt
CC(C)NC(=O)Nc1cccc2c1O[C@H](CN(C)Cc1ccc(Cl)c(Cl)c1)[C@H](C)CN([C@H](C)CO)C2=O	nt	3.9[16.7 µM]	0.2	nt	nt	nt	nt	nt
O=C(CNc1cccc(S(=O)(=O)N2CCOCC2)c1)Nc1ccc(C(F)(F)F)cc1	12.5	nt	-0.2	-2.2	-2.2	49.7	10.5	25.2
